Experimental findings from ChEMBL document CHEMBL1649505, “Activity of telavancin against Staphylococcus aureus strains with various vancomycin susceptibilities in an in vitro pharmacokinetic/pharmacodynamic model with simulated endocardial vegetations” (Antimicrob Agents Chemother, 2009) are described below.

In brackets after ≈: the same amount, converted by molar mass. Activity calls are given as the source filed them. The rule behind the calls is not given here.

Data set [1] in a line: Cmax in in vitro pharmacokinetic/pharmacodynamic model at 300 mg for every 8 hrs.
The subject of data set [2] is Staphylococcus aureus. The experiment in a line: Antimicrobial activity against glycopeptide-intermediate Staphylococcus aureus NJ992 by broth microdilution method.
The subject of data set [3] is Staphylococcus aureus. The experiment in a line: microbe, parasite or virus in culture. The following applies: 494.
The test system of data set [4] is Staphylococcus aureus. The experiment in a line: microbe, parasite or virus in culture. The following applies: 1199.
Data set [5] relates to Staphylococcus aureus. The experiment in a line: Antimicrobial activity against heteroresistant glycopeptide-intermediate Staphylococcus aureus 1629 by broth microdilution method. Format: functional. The gist of the method: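 MICs determined by broth microdilution at ~5.5 log10 CFU/ml following CLSI guidelines.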
Data set [6] is described as follows: AUC (0 to 24 hrs) in in vitro pharmacokinetic/pharmacodynamic model at 300 mg for every 8 hrs.
Data set [7] in a line: Cmax in in vitro pharmacokinetic/pharmacodynamic model at 5 mg/kg for every 24 hrs. Also on record: dose 5 mg/kg. The class given is ADME, organism-based. The gist of the method: (§1)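 Drugs given as boluses into the central compartment of a 250-ml glass in vitro PK/PD model over 96 h. Samples taken via the injection port at 1, 4, 8, 24, 32, 48, 72 and 96 h. […] Half-life, peak and AUC derived by the trapezoidal method. Models run in duplicate; mean ± SD.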

The nature of data set [8]: Half life in in vitro pharmacokinetic/pharmacodynamic model at 5 mg/kg for every 24 hrs. Format: ADME, organism-based. Further details: dose 5 mg/kg. The gist of the method:
as §1

Data set [9] is described as follows: AUC (0 to 24 hrs) in in vitro pharmacokinetic/pharmacodynamic model at 5 mg/kg for every 24 hrs. Further details: time < 24 hr, dose 5 mg/kg. Format: ADME, organism-based. The gist of the method: as §1
Data set [10] in a line: Cmax in in vitro pharmacokinetic/pharmacodynamic model at 1 g for every 12 hrs. The class given is ADME. Further details: dose 1 g. The gist of the method:
as §1

Data set [11] can be described thus: AUC (0 to 24 hrs) in in vitro pharmacokinetic/pharmacodynamic model at 1 g for every 12 hrs. The class given is ADME. Further details: dose 1 g, time < 24 hr. The gist of the method: as §1
A short description of data set [12]: Half life in in vitro pharmacokinetic/pharmacodynamic model at 1 g for every 12 hrs. The class given is ADME. The gist of the method:
as §1

The subject of data set [13] is Staphylococcus aureus. The data set can be described thus: Antibacterial activity against methicillin-susceptible Staphylococcus aureus 1199 assessed as decrease in bacterial load in in vitro pharmacokinetic/pharmacodynamic model at 1 g for every 12 hrs administered daily after 96 hrs. Format: functional, organism-based. The gist of the method: (§2)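 250-ml in vitro PK/PD model holding simulated endocardial vegetations, inoculum ~9 log10 CFU/g. Regimens simulated over 96 h: telavancin 10 mg/kg daily (peak 87.5 μg/ml, t½ 8 h) or vancomycin 1 g every 12 h (trough 10 μg/ml, t½ 6 h). Two SEVs per model removed at 0–96 h, homogenized, diluted and plated on TSA at 35°C for 18–24 h. Detection limit 2 log10 CFU/g; models in duplicate.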

The subject of data set [14] is Staphylococcus aureus. The data set can be described thus: Antibacterial activity against glycopeptide-intermediate Staphylococcus aureus NJ992 assessed as decrease in bacterial load in in vitro pharmacokinetic/pharmacodynamic model at 10 mg/kg administered daily after 62 hrs. Format: functional, organism-based. Further details: dose 10 mg/kg. The gist of the method: as §2

Data set [15] is described as follows: AUC (0 to 24 hrs) in in vitro pharmacokinetic/pharmacodynamic model at 10 mg/kg for every 12 hrs. Also on record: time < 24 hr, dose 10 mg/kg. Format: ADME, organism-based. Conditions: in the assay text read “every 24 hrs” for “every 12 hrs”. The gist of the method:
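Central compartment (250 ml glass in vitro PK/PD model holding simulated endocardial vegetations) sampled via injection port at 1, 4, 8, 24, 32, 48, 72 and 96 h. Drug levels measured by agar-well bioassay with Micrococcus luteus ATCC 9341 (zone sizes after 18–24 h at 35°C). Peak, half-life and AUC derived by trapezoidal method. Models run in duplicate; mean ± SD.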

In data set [16] the test system is Staphylococcus aureus. The experiment in a line: Antibacterial activity against glycopeptide-intermediate Staphylococcus aureus NJ992 assessed as decrease in bacterial load in in vitro pharmacokinetic/pharmacodynamic model at 1 g for every 12 hrs administered daily after 96 hrs. The class given is functional, organism-based. The gist of the method: as §2
For data set [17], the system named is Staphylococcus aureus. The data set can be described thus: Antibacterial activity against heteroresistant glycopeptide-intermediate Staphylococcus aureus 1629 assessed as bacterial load per gram in in vitro pharmacokinetic/pharmacodynamic model at 10 mg/kg administered daily after 96 hrs. The class given is functional. The gist of the method: as §2
The subject of data set [18] is Staphylococcus aureus. The experiment in a line: Antibacterial activity against methicillin-resistant Staphylococcus aureus 494 assessed as decrease in bacterial load in in vitro pharmacokinetic/pharmacodynamic model at 1 g for every 12 hrs administered daily after 96 hrs. The class given is functional, organism-based. The gist of the method: as §2
Data set [19] concerns Staphylococcus aureus. The experiment in a line: Antibacterial activity against heteroresistant glycopeptide-intermediate Staphylococcus aureus 1629 assessed as decrease in bacterial load in in vitro pharmacokinetic/pharmacodynamic model at 10 mg/kg administered daily after 64 hrs. Format: functional, organism-based. Further details: dose 10 mg/kg. The gist of the method:
as §2

Data set [20] deals with Staphylococcus aureus. The data set can be described thus: Antibacterial activity against glycopeptide-intermediate Staphylococcus aureus NJ992 assessed as bacterial load per gram in in vitro pharmacokinetic/pharmacodynamic model at 10 mg/kg administered daily after 96 hrs. The class given is functional.
In data set [21] the test system is Staphylococcus aureus. The experiment in a line: Antibacterial activity against methicillin-susceptible Staphylococcus aureus 1199 assessed as bacterial load per gram in in vitro pharmacokinetic/pharmacodynamic model at 10 mg/kg administered daily after 96 hrs. The class given is functional. The gist of the method:
as §2

Data set [22] relates to Staphylococcus aureus. The data set can be described thus: Antibacterial activity against heteroresistant glycopeptide-intermediate Staphylococcus aureus 1629 assessed as decrease in bacterial load in in vitro pharmacokinetic/pharmacodynamic model at 1 g for every 12 hrs administered daily after 96 hrs. The class given is functional, organism-based. The gist of the method: as §2

As to `CO[C@H]1/C=C/O[C@@]2(C)Oc3c(C)c(O)c4c(O)c(c(/C=N/N5CCN(C)CC5)c(O)c4c3C2=O)NC(=O)/C(C)=C\C=C\[C@H](C)[C@H](O)[C@@H](C)[C@@H](O)[C@@H](C)[C@H](OC(C)=O)[C@@H]1C` [RIFAMPIN], the highest level in data set [1] (Cmax) was 4900 ng/mL. Moreover, the MIC in data set [2] is 2050 µg/mL (≈ 2490 µM); in data set [3] it was 0.004 µg/mL (≈ 0.00486 µM); in data set [4] it was 0.004 µg/mL (≈ 0.00486 µM); in data set [5], 0.004 µg/mL (≈ 0.00486 µM). The compound further came in with an AUC at 24 h in data set [6] of 64.4 µg·h/mL.
In turn, GENTAMICIN [listing 1 of 2 here] had a Cmax in [7] of 15800 ng/mL. This compound registered a t1/2 in data set [8] of 3.4 h. Besides, in data set [9], the area under the curve (AUC) amounted to 63.1 µg·h/mL.
Turning to `CN[C@H](CC(C)C)C(=O)N[C@H]1C(=O)N[C@@H](CC(N)=O)C(=O)N[C@H]2C(=O)N[C@H]3C(=O)N[C@H](C(=O)N[C@H](C(=O)O)c4cc(O)cc(O)c4-c4cc3ccc4O)[C@H](O)c3ccc(c(Cl)c3)Oc3cc2cc(c3O[C@@H]2O[C@H](CO)[C@@H](O)[C@H](O)[C@H]2O[C@H]2C[C@](C)(N)[C@H](O)[C@H](C)O2)Oc2ccc(cc2Cl)[C@H]1O` [VANCOMYCIN], the Cmax in [10] is 37000 ng/mL. For the same compound, the MIC in data set [2] stood at 8 µg/mL (≈ 5.52 µM). For the same compound, the AUC at 24 h in data set [11] stood at 391 µg·h/mL. For the same compound, the half-life in [12] was 6.2 h.
Take `CCCCCCCCCCNCCN[C@@]1(C)C[C@H](O[C@H]2[C@H](Oc3c4cc5cc3Oc3ccc(cc3Cl)[C@@H](O)[C@@H](NC(=O)[C@@H](CC(C)C)NC)C(=O)N[C@@H](CC(N)=O)C(=O)N[C@H]5C(=O)N[C@H]3C(=O)N[C@H](C(=O)N[C@H](C(=O)O)c5cc(O)c(CNCP(=O)(O)O)c(O)c5-c5cc3ccc5O)[C@H](O)c3ccc(c(Cl)c3)O4)O[C@H](CO)[C@@H](O)[C@@H]2O)O[C@@H](C)[C@H]1O` [TELAVANCIN]: the result in data set [13], in [16], in data set [18] and in data set [22] was inactive. Besides, the MIC in data set [2] came out at 0.5 µg/mL (≈ 0.285 µM); in [3] it was 0.125 µg/mL (≈ 0.0712 µM); in data set [4], 0.25 µg/mL (≈ 0.142 µM); in [5], 0.125 µg/mL (≈ 0.0712 µM). Moreover, the outcome in [14] and in data set [19] was Active. Also, the AUC at 24 h in [15] was 969 µg·h/mL. The values for the CFU/g in data set [17], in data set [20] and in data set [21] were 4.2 log10 CFU/g, 4.1 log10 CFU/g and 2.8, respectively.
As for GENTAMICIN [listing 2 of 2 here], the MIC in data set [5] was found to be 0.25 µg/mL.
